# Laboratory results as given in ChEMBL document CHEMBL4732182, “Design, synthesis and biological evaluation of 2-substituted-6-[(4-substituted-1-piperidyl)methyl]-1H-benzimidazoles as inhibitors of ebola virus infection” (Eur J Med Chem, 2021).
# The source made the active and inactive calls. No cut-off for these calls is given here.
# How the values were obtained:
# [1] = Selectivity index, ratio of CC50 for human Huh-7 cells to EC50 for Ebola virus infected in human HuH7 cells; type: toxicity, cell-based; details: read-out: Ratio CC50/EC50
# [2] = Cytotoxicity against human Huh-7 cells assessed as reduction in cell viability incubated for 3 days by cell-titer glo assay; type: cell-based; details: time 3 day
# Procedure, shortened: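 Huh7 cells received compound but no virus, in parallel with the infection assay. Viability was read by CellTiter-Glo luminescence. CC50 was derived from a 4-parameter fit to semi-log concentration-response curves.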
# [3] = test system: Ebolavirus; experiment: Antiviral activity against Ebola virus infected in human HuH7 cells assessed as reduction in viral infection pretreated for 2 hrs followed by viral infection and measured after 3 days by ZsGreen fluorescence assay; type: functional, organism-based; details: Orthoebolavirus, Huh-7
# [4] = target: T1, NPC intracellular cholesterol transporter 1 (Homo sapiens) (UniProt O15118); experiment: Inhibition of NPC1 in human HeLa cells assessed as increase in cholesterol accumulation in subcellular localization at 5 uM incubated for 24 hrs by filipin-staining based immunofluorescence assay; type: cell-based
# T1 sequence (whole entry): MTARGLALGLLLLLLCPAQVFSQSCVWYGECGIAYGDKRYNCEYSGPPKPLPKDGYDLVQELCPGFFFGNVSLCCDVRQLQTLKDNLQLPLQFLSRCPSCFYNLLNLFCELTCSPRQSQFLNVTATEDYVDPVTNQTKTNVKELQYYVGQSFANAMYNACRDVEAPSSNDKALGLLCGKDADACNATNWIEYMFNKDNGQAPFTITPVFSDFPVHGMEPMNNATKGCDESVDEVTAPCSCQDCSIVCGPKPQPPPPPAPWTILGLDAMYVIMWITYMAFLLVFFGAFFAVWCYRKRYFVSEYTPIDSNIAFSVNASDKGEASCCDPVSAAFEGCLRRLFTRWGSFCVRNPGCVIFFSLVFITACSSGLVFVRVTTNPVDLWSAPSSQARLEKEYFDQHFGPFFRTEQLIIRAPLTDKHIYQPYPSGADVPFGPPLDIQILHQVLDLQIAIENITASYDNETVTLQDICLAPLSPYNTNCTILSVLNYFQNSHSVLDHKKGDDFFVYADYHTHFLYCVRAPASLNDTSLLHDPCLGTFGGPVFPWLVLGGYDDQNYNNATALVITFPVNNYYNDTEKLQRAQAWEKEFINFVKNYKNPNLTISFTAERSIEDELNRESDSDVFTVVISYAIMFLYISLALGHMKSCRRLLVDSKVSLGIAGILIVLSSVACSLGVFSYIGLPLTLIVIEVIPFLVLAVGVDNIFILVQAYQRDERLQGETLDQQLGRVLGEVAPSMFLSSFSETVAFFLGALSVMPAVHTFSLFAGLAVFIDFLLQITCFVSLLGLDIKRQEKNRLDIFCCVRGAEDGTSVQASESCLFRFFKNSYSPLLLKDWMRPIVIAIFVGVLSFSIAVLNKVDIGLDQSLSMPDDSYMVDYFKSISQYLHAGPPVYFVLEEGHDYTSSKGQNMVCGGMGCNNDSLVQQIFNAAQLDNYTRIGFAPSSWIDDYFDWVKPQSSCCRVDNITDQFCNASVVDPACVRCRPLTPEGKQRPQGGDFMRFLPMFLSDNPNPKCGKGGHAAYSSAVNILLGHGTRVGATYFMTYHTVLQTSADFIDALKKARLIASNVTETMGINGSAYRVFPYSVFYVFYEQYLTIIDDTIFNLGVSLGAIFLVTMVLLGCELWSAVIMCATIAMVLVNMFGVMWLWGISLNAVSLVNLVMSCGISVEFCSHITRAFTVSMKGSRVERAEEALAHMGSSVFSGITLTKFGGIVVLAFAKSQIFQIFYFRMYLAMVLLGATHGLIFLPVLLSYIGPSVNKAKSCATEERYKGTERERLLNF
# Procedure, shortened: (§1)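 HeLa cells were exposed to compound for 24 h; DMSO vehicle was 0.1% (v/v) final. They were then stained with 0.5 mg/mL filipin in PBS plus 10% FCS for 2 h at RT and imaged on a high-content imager.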
# [5] = Inhibition of Ebolavirus glycoprotein transfected in human Huh-7 cells cotransfected with HIV luciferase reporter vector expressing plasmid assessed as reduction in virus entry measured after 3 days by Bright-Glo luciferase assay; type: cell-based; details: Orthoebolavirus, Huh-7, 72 h
# Procedure, shortened: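 Huh7 cells were preincubated with varying compound concentrations for 1 h at 37 C. HIV-based luciferase reporter particles pseudotyped with EBOV GP were then added. Firefly luciferase activity was measured by Bright-Glo 3 days later.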
# [6] = target: T1, NPC intracellular cholesterol transporter 1 (Homo sapiens); experiment: Inhibition of NPC1 in human HeLa cells assessed as increase in cholesterol accumulation in subcellular localization at 1 uM incubated for 24 hrs by filipin-staining based immunofluorescence assay; type: cell-based; procedure, shortened: as §1
SMILES,selectivity ratio [1],CC50 at 72 h [2],EC50 [3],inhibition [4],EC50 [5],inhibition [6]
CCOP(=O)(Cc1ccc(COc2ccccc2OC2CCN(Cc3ccc4nc(-c5ccc(OC(F)(F)F)cc5)[nH]c4c3)CC2)cc1)OCC,4,4.2 µM,1.19 µM,–,–,–
CCOP(=O)(Cc1cccc(COc2ccccc2OC2CCN(Cc3ccc4nc(-c5ccc(OC(F)(F)F)cc5)[nH]c4c3)CC2)c1)OCC,2,4.23 µM,1.97 µM,–,–,–
CCOP(=O)(Cc1cccc(COc2ccccc2OC2CCN(Cc3ccc4nc(-c5ccccc5)[nH]c4c3)CC2)c1)OCC,7,13.1 µM,1.88 µM,–,–,–
CCOP(=O)(Cc1ccc(COc2ccccc2OC2CCN(Cc3ccc4nc(-c5ccccc5)[nH]c4c3)CC2)cc1)OCC,5,14.7 µM,2.95 µM,–,–,–
CCOP(=O)(Cc1ccc(COc2ccccc2OC2CCN(Cc3ccc4nc(-c5cccc(C(F)(F)F)c5)[nH]c4c3)CC2)cc1)OCC,3,100 µM,29.7 µM,–,–,–
CCOP(=O)(Cc1ccc(COc2ccccc2OC2CCN(Cc3ccc4nc(-c5cccc(OC(F)(F)F)c5)[nH]c4c3)CC2)cc1)OCC,5,14.7 µM,2.95 µM,–,–,–
CCN(CC)CCO[C@H]1CC[C@@]2(C)C(=CC[C@@H]3[C@@H]2CC[C@]2(C)C(=O)CC[C@@H]32)C1,–,–,–,Active,–,–
CCOP(=O)(Cc1cccc(COc2ccccc2CC2CCN(Cc3ccc4nc(-c5cccc(OC(F)(F)F)c5)[nH]c4c3)CC2)c1)OCC,5,4.45 µM,0.87 µM,–,–,–
CCOP(=O)(Cc1cccc(COc2ccccc2CC2CCN(Cc3ccc4nc(-c5ccccc5)[nH]c4c3)CC2)c1)OCC,10,9.17 µM,0.93 µM,–,2.92 µM,Active
CN(C)CCOc1ccc(/C(=C(\CCCl)c2ccccc2)c2ccccc2)cc1,7,2.5 µM,0.38 µM,–,–,–
CCOP(=O)(Cc1ccc(COc2ccccc2OC2CCN(Cc3ccc4nc(-c5ccc(C(F)(F)F)cc5)[nH]c4c3)CC2)cc1)OCC,2,3.82 µM,1.73 µM,–,–,–
CCOP(=O)(Cc1ccc(COc2ccccc2CC2CCN(Cc3ccc4nc(-c5ccccc5)[nH]c4c3)CC2)cc1)OCC,20,13.2 µM,0.64 µM,–,1.35 µM,Active
